ChEMBL document CHEMBL1148531, “The discovery of new 11beta-hydroxysteroid dehydrogenase type 1 inhibitors by common feature pharmacophore modeling and virtual screening” (J Med Chem, 2006)
Active and inactive are the calls of the source. The calls are words filed in the database; no cut-off is given here.

Assays:
[1] = biological target: T1, 11-beta-hydroxysteroid dehydrogenase type 2 (Homo sapiens, UniProt P80365); assay: Inhibition of human recombinant 11betaHSD2 transfected in intact HEK293 cells; assay type: cell-based
T1 sequence (P80365 whole entry): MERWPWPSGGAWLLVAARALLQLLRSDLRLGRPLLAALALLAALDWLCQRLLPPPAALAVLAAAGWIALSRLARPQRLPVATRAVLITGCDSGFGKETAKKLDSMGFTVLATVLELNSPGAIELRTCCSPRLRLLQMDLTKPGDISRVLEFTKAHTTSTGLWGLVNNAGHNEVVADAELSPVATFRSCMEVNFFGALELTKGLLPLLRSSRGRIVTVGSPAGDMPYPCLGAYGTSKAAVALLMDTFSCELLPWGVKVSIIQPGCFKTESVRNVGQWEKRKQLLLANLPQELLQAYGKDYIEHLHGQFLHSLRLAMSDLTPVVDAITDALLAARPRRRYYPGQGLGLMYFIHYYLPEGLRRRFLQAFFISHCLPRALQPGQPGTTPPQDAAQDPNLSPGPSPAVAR

[2] = biological target: T2, 11-beta-hydroxysteroid dehydrogenase 1 (Homo sapiens, UniProt P28845); assay: Inhibition of human recombinant 11-beta-HSD1 transfected in intact HEK293 cells; assay type: cell-based
How it was run: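 HEK-293 cells cotransfected (calcium phosphate) with 11β-HSD1 and H6PDH plasmids, replated after 6 h at 30000 cells/well in steroid-free DMEM for 18 h. Inhibitor 50 nM–20 µM final with 200 nM radiolabeled cortisone, 90 min at 37 °C; stopped with excess unlabeled steroids in methanol, TLC, scintillation counting. Mean ± SD, at least four experiments.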
Target sequence in this assay (P28845 whole entry): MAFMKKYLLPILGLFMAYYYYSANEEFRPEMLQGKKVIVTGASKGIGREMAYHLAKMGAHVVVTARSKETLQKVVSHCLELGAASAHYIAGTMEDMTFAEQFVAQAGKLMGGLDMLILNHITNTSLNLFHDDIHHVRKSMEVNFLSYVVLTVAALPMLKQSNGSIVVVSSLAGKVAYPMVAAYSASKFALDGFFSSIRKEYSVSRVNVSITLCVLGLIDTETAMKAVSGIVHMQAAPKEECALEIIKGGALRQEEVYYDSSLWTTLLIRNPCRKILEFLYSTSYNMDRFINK

[3] = biological target: T3, 17-beta-hydroxysteroid dehydrogenase type 1 (Homo sapiens, UniProt P14061); assay: Inhibition of human recombinant 17betaHSD1 expressed in HEK293 cells; assay type: cell-based
T3 sequence (P14061 whole entry): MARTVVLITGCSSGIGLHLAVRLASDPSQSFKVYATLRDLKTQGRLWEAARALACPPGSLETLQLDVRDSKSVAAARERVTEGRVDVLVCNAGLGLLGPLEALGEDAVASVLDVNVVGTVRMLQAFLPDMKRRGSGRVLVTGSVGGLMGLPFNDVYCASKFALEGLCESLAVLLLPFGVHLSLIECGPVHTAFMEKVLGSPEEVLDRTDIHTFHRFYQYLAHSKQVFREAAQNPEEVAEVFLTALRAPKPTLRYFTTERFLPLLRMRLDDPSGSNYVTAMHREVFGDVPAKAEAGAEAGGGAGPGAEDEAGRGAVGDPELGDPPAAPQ
How it was run: (§1)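 Lysates of HEK-293 cells expressing human recombinant enzyme; inhibitor 50 nM–30 µM final, DMSO ≤0.1%. 11β-HSD1: 200 nM [1,2,6,7-3H]cortisone, 500 µM NADPH. 17β-HSD1: 200 nM radiolabeled estrone, 500 µM NADPH. 17β-HSD2: 200 nM radiolabeled estradiol, 500 µM NADP+. IC50 by nonlinear regression, first-order kinetics; mean ± SD, at least four experiments.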

[4] = tested on: HEK293; assay: Cytotoxicity against HEK293 cells upto 40 uM by MTT assay; assay type: functional, cell-based; settings: Homo sapiens
How it was run: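 HEK-293 cells on poly-D-lysine-coated wells exposed 4 h at 37 °C to 40 µM compound, then fresh medium with 0.5 mg/mL MTT; formazan dissolved in DMSO, absorbance A570 − A690. Controls: chloroform 1% v/v and NaOH 50 mM.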

[5] = biological target: T2, 11-beta-hydroxysteroid dehydrogenase 1; assay: Inhibition of human recombinant 11-beta-HSD1 expressed in HEK293 cells at 10 uM; assay type: cell-based; set-up: scale not given: the % may be the effect or the level left
How it was run: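 Lysates of HEK-293 cells expressing human 11β-HSD1; conversion of 200 nM tritiated cortisone with 500 µM NADPH, test compound at 10 µM; percent inhibition reported.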
Target sequence in this assay (P28845 whole entry, looked up): as the sequence (P28845 whole entry) above

[6] = biological target: Mineralocorticoid receptor (Homo sapiens) (UniProt P08235); assay: Inhibition of MR-mediated transactivation of galactosidase reporter gene in HEK293 cells
[7] = biological target: T4, 17-beta-hydroxysteroid dehydrogenase type 2 (Homo sapiens, UniProt P37059); assay: Inhibition of human recombinant 17-beta-HSD2 expressed in HEK293 cells; assay type: cell-based; how it was run: as §1
T4 sequence (P37059 whole entry): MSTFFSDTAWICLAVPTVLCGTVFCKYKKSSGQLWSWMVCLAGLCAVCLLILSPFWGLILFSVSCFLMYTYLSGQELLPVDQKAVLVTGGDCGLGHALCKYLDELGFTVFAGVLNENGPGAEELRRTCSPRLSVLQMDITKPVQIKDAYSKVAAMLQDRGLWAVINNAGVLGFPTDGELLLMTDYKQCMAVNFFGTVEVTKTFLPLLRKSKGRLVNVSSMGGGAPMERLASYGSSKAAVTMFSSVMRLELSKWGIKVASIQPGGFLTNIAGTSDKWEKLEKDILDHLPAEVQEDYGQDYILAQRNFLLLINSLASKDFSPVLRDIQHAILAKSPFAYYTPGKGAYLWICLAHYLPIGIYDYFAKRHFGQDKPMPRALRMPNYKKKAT

[8] = biological target: T5, Glucocorticoid receptor (Homo sapiens, UniProt P04150); assay: Inhibition of GR-mediated transactivation of galactosidase reporter gene in HEK293 cells in absence of 11betaHSD1; assay type: functional, cell-based
T5 sequence (P04150 whole entry): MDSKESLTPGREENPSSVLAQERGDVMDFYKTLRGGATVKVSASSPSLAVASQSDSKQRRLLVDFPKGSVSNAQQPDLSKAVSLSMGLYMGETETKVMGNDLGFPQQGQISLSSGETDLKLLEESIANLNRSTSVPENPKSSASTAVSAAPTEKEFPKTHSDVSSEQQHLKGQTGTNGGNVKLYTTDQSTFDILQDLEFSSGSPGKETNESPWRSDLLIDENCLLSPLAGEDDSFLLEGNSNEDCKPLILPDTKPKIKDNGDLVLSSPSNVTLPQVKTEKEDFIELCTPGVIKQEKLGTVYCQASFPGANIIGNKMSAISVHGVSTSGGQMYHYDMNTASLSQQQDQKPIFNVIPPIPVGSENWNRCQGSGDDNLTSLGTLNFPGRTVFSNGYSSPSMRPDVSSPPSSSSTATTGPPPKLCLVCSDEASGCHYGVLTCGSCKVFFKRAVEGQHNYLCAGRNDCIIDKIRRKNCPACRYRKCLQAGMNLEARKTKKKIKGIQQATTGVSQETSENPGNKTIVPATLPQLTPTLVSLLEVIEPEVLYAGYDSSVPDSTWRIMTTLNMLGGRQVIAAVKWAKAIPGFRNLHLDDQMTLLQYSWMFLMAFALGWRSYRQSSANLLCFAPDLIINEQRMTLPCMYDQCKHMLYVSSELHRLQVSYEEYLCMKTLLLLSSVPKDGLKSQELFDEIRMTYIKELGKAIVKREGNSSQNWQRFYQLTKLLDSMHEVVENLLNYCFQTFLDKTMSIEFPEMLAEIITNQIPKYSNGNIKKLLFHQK
How it was run: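 HEK-293 cells transfected with pMMTV-LacZ, pCMV-LUC and GR plus empty pcDNA3 (no 11β-HSD1/H6PDH). After 6 h, washed into steroid-free medium, then 24 h with 100 nM cortisol and graded inhibitor. β-Galactosidase normalized to luciferase, as % of steroid-only control. Four independent experiments, means ± SD.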

[9] = biological target: T6, Mineralocorticoid receptor (Homo sapiens, UniProt P08235); assay: Antagonist activity against MR; assay type: functional
T6 sequence (P08235 whole entry): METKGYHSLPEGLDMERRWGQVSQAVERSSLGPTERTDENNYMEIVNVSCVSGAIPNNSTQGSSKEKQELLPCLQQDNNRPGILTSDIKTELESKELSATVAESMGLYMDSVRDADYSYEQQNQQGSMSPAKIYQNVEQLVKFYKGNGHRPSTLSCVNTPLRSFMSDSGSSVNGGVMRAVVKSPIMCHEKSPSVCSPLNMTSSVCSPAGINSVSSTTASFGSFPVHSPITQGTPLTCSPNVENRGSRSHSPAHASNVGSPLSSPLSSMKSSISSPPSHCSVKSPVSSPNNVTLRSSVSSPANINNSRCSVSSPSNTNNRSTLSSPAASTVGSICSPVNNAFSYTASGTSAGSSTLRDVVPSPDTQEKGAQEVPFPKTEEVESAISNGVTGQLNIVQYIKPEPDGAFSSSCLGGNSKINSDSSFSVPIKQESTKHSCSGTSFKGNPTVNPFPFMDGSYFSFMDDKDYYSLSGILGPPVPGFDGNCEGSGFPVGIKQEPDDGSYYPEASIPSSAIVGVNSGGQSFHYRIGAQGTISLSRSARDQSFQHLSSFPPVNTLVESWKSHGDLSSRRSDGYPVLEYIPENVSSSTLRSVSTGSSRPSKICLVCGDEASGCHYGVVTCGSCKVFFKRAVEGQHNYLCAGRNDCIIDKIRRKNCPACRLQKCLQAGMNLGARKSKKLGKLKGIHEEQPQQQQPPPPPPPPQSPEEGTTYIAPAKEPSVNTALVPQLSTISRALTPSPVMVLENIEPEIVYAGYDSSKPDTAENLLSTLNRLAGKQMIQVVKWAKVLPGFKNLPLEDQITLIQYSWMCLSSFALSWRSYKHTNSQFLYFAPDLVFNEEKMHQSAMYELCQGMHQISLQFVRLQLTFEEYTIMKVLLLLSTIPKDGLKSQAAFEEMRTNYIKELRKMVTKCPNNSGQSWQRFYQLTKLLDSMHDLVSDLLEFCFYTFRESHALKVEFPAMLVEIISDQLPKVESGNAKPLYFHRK
How it was run: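 HEK-293 cells on poly-L-lysine-coated wells, transfected with pMMTV-LacZ reporter, pCMV-LUC control and MR expression vector plus empty pcDNA3. […] Four independent experiments, means ± SD.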

[10] = biological target: T7, 11-beta-hydroxysteroid dehydrogenase 1 (Mus musculus, UniProt P50172); assay: Inhibition of 11-beta-HSD1-dependent cortisone conversion to cortisol in mouse intact C2C12 cells; assay type: functional, cell-based
T7 sequence (P50172 whole entry): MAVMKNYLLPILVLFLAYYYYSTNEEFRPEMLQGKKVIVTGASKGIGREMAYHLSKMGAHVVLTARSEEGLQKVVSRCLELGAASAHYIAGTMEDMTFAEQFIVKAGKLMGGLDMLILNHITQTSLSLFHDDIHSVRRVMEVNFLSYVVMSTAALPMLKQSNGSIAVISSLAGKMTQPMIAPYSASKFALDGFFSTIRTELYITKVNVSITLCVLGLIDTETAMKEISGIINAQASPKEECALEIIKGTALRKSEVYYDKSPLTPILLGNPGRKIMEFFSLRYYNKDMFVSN
How it was run: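 Differentiation: confluent C2C12 myoblasts kept 7 days in DMEM with 2% horse serum to form myotubes. Day-7 myotubes incubated 1 h at 37 °C with 200 nM radiolabeled cortisone and varying inhibitor (formation linear over 15–60 min). Steroids extracted from medium with ethyl acetate, separated by TLC, conversion by scintillation counting.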

[11] = biological target: T7, 11-beta-hydroxysteroid dehydrogenase 1; assay: Inhibition of 11-beta-HSD1-dependent cortisone conversion to cortisol in mouse intact 3T3 L1 cells; assay type: functional, cell-based
How it was run: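 3T3-L1 preadipocytes grown to confluence, held 48 h, differentiated 48 h (0.25 mM IBMX, 0.5 µM dexamethasone, 1 µg/mL insulin), then insulin medium 72 h, then insulin-free. Adipocytes incubated 45 min at 37 °C with 200 nM radiolabeled cortisone plus inhibitor at various concentrations. Medium steroids extracted, separated by TLC, scintillation counted.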

Row | SMILES | IC50 [2] [µM] | Activity [6] | IC50 [7] [µM] | IC50 [10] [µM] | IC50 [11] [µM] | IC50 [1] [µM] | IC50 [3] [µM] | Activity [4] | Activity [5] [%] | IC50 [8] [µM] | IC50 [9] [µM]
1 | CC1(C)[C@@H](N)CC[C@]2(C)[C@H]3C(=O)C=C4[C@@H]5C[C@@](C)(C(=O)O)CC[C@]5(C)CC[C@@]4(C)[C@]3(C)CC[C@@H]12 | 1.02 |  |  |  |  | 6.04 | > 30 | Not toxic | > 70 |  | 
2 | CC(=O)O[C@H]1CC[C@]2(C)[C@H]3C(=O)C=C4[C@@H]5C[C@@](C)(C(=O)O)CC[C@]5(C)CC[C@@]4(C)[C@]3(C)CC[C@H]2C1(C)C [ACETOXOLONE] |  |  | 3.78 |  |  |  | 18.8 | Not toxic | > 70 |  | 
3 | CC(=O)OC1CC[C@]2(C)C3=C(C(=O)C[C@H]2C1(C)C)[C@]1(C)CCC(C(C)CCC(=O)O)[C@@]1(C)CC3=O (some centres undefined) |  |  |  |  |  |  |  | Not toxic | > 70 | 11.8 | 21
4 | COc1ccc(CCNC(=O)C23CCC(C)(C(=O)C2=O)C3(C)C)cc1OC (centres undefined) | 5.21 |  |  | 4.17 | 3.9 |  | 20.2 | Not toxic | > 70 |  | 

Continued, in another order:

Row | IC50 [2] [µM] | Activity [6] | IC50 [7] [µM] | IC50 [10] [µM] | IC50 [11] [µM] | SMILES | IC50 [1] [µM] | IC50 [3] [µM] | Activity [4] | Activity [5] [%] | IC50 [8] [µM] | IC50 [9] [µM]
5 |  | inactive |  |  |  | C[C@]12CCC(=O)C=C1CC[C@@H]1[C@@H]2C(=O)C[C@@]2(C)[C@H]1CC[C@]2(O)C(=O)CO |  |  |  |  |  | 
6 | 3.84 |  | 10.3 |  |  | COC(=O)[C@@]1(C)CC[C@]2(C)CC[C@]3(C)C(=CC(=O)[C@@H]4[C@@]5(C)CC[C@H](Oc6ccccc6C(=O)O)C(C)(C)[C@@H]5CC[C@]43C)[C@@H]2C1 | 48 |  | Not toxic | > 70 |  | 
7 |  |  | 23.6 |  |  | C[C@H]1C[C@@]2(C)CC[C@](C)(C(=O)N[C@H](Cc3ccccc3)C(=O)O)C[C@@]2(C)C2=CC(=O)[C@@H]3[C@@]4(C)CC[C@H](O)C(C)(C)[C@@H]4CC[C@@]3(C)[C@@]21C |  | > 30 | Not toxic | > 70 |  | 
